Bioassay records deposited in PubChem by The Scripps Research Institute Molecular Screening Center.
NPY-Y2 antag: blocks the human neuropeptide Y Y2 receptor | inhibition, % at 2.7 µM | NPY-Y2 expressing cells, antagonist mode | 140,000 compounds, 0.99% hits | P49146; in the data active means inhibition above about 17%;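 further: 0% = vehicle with agonist challenge and 100% = reference antagonist with challenge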
Target sequence (P49146 whole entry, looked up): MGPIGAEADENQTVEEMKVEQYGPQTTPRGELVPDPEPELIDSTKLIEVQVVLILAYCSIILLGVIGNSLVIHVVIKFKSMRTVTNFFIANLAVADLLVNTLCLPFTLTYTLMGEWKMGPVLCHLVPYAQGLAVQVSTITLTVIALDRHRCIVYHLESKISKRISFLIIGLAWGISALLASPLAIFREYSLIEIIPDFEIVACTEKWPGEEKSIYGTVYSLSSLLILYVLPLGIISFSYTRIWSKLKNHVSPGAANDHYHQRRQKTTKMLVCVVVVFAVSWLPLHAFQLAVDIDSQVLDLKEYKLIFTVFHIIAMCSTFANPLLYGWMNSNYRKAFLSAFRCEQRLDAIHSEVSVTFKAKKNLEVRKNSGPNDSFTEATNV
NPY2 pot ag: potentiators or agonists of human neuropeptide Y receptor Y2. activation, % at 3.6 µM. P49146. cells expressing NPY-Y2, potentiator/agonist read-out. 220,000 compounds, 0.45% hits; in the data active means activation above about 27%;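 further: cells stimulated with NPY near EC25 plus isoproterenol at EC100; 0% = vehicle plus submaximal agonist and 100% = vehicle plus saturating agonist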
NPY1 pot ag: potentiators or agonists of human neuropeptide Y receptor Y1 | P25929 | NPY-Y1 expressing cells, potentiator/agonist activation | activation, % at 3.6 µM | 220,000 compounds, 0.37% hits; in the data active means activation above about 33%, passing the limit was not always enough;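 further: cells stimulated with NPY at EC10 then isoproterenol at EC100; 0% = low agonist plus stimulus and 100% = saturating agonist plus stimulus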
NPY-Y1 antag: antagonists of human neuropeptide Y receptor Y1. P25929. HEK293-CNG Y1 cells, membrane potential fluorescence; NPY at EC95, then isoproterenol. inhibition, % at 3.6 µM. 200,000 compounds, 1% hits. AID 1040;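 active means inhibition above the campaign mean inhibition of all tested compounds plus 3 SD, cut at about 20% in these data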;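 further: 0% = DMSO wells given NPY plus isoproterenol and 100% = isoproterenol alone without NPY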
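Material: HEK293 Y1/CNG channel cell line | Also added: NPY (25 nM), isoproterenol (1 µM), Ro 20-1724 (25 µM) | Compound: One concentration, 3.6 µM, in 0.4% DMSO | Schedule: 3 h dye uptake, 1 h room-temperature compound, 45 min post-isoproterenol | Signal: Membrane-potential fluorescent dye readout | Read-out: % inhibition of NPY effect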
Starred values were filed as active, the others as inactive; x = no result shown. Rows were chosen to be rich in hits. Some 1.8% of all compounds tested hit in one or more screens of this group.

SMILES	NPY-Y2 antag	NPY2 pot ag	NPY1 pot ag	NPY-Y1 antag
C=CCc1ccccc1OCC(O)CN(CC)CC (stereo not given)	2	89*	103*	-15
O=C(NN=C1CCN(Cc2ccccc2)CC1)C(O)c1ccccc1 (stereo not given)	0	9	6	-3
Cc1ccc(-c2cc(C(F)F)n3ncc(C(=O)N4CCN5CCCC5C4)c3n2)cc1 (stereo not given)	19*	-39	-76	21*
O=C(NC(c1ccc(Cl)cc1)c1c(O)ccc2ccccc12)c1ccccc1 (stereo not given)	-6	43*	41	-13
CCOC(=O)N1CCN(CC(O)COc2ccccc2C(C)C)CC1 (stereo not given)	2	59*	79*	-10
Nc1nc(Nc2ccccc2)nc2ccccc12	5	68*	73*	-9
COC(=O)C1=CN(C2CC2)C=C(C(=O)OC)C1c1ccc(C(F)(F)F)cc1	x	-1	-5	21*
CCCCOn1c(C)c(C(=O)OCC)c2c3nonc3ccc21	23*	-45	-67	67*
COc1ccc(OCCCNCCc2ccccc2)cc1	x	-11	0	21*
O/N=C/c1ccnc(SCc2ccc(Cl)cc2)n1	x	-10	17	x
COC(=O)CNC(=O)C12CC3CC(C1)CC(c1ccc(C)cc1)(C3)C2	x	-10	6	6
COc1ccc(N=c2oc3cc(O)ccc3cc2C(=O)NCC2CCCO2)c(OC)c1 (stereo not given)	31*	-10	-20	30*
CN(C)CC(C)(C)CNS(=O)(=O)c1ccc(OC(F)(F)F)cc1	x	0	9	10
O=C(NC1CC1)c1cc(-c2ccccn2)nc2ccccc12	3	-10	-7	-1
COC(=O)c1cc2occc2n1Cc1nc(-c2ccc(Cl)cc2)oc1C	3	-10	-17	10
O=C(c1ccccc1F)N(NC(=O)C(O)(c1ccccc1)c1ccccc1)c1ccccc1	30*	-2	-47	39*
Cc1ccc(CNC(=O)/C=C/c2ccccc2Cl)cc1	12	-14	-25	31*
C=CCc1ccccc1OCC(O)CN1CCN(Cc2ccc3c(c2)OCO3)CC1 (stereo not given)	7	87*	92*	-16
CN=c1scc(-c2ccccc2F)n1/N=C/c1ccc(O)c(O)c1O	x	29*	42*	-1
CC1CN(CC(O)COc2ccccc2C(C)(C)C)CC(C)O1 (stereo not given)	1	84*	100*	-15
CN1CCN(S(=O)(=O)c2ccc(N3CCc4ccccc4C3)nc2)CC1	x	5	2	5
CCCCNC(=O)c1onc(CSc2cc(C)cc(C)c2)c1C(=O)O	14	-39	-29	13
Cc1nn(C)cc1S(=O)(=O)N1CCN(Cc2cccc(Cl)c2)CC1	x	-10	22	-1
CCC(=O)N1CCN(c2ccccc2NC(=O)COc2cc(C)ccc2C(C)C)CC1	22*	-11	-42	31*
CC(COC(=O)c1ccccc1)(COC(=O)c1ccccc1)/[N+]([O-])=C/c1ccccc1	18*	-10	-14	21*
SMILES	NPY-Y2 antag	NPY2 pot ag	NPY1 pot ag	NPY-Y1 antag
COc1ccc(CNCC(O)COc2cccc3c2OC(C)(C)C3)cc1 (stereo not given)	x	95*	106*	-8
Cc1ccc(C(C(=O)NC2CCCCC2)N(Cc2ccco2)C(=O)C2COc3ccccc3O2)o1 (stereo not given)	20*	4	5	28*
N=c1c2c(-c3ccccc3)c(-c3ccccc3)n(Cc3ccco3)c2ncn1Cc1ccco1	32*	22	33	22*
Cc1ccc(NCc2nnc(SCc3ccc(C#N)cc3)n2Cc2ccco2)c(C)c1	0	9	14	1
COc1ccc(C(c2nnnn2C2CCCC2)N2CCc3ccccc3C2)cc1OC (stereo not given)	9	-19	-29	17
COc1ccc(C(=O)C(CCCCC(CN(C)C)C(=O)c2ccc(OC)cc2)CN(C)C)cc1 (stereo not given)	22*	-23	-93	21*
COc1ccccc1-c1ccc(SCc2ccc(C)cc2)nn1	x	-22	-25	21*
CCN(CC)CCCNC(=O)C1CCN(C(=O)c2cc3sccc3n2Cc2ccc(F)cc2)CC1	1	100*	64*	-5
COc1cccc(CNCCc2c[nH]c3ccccc23)c1OCc1ccccc1	24*	-15	-51	50*
CCOc1ccc2oc(C(=O)OC(C(=O)NC(N)=O)C(C)C)c(C)c2c1 (stereo not given)	x	-11	-12	x
CCS(=O)(=O)c1ccc(O)c(NC(=O)Nc2cccc3ccccc23)c1	x	-12	-5	x
COC(=O)C(Cc1ccc(O)cc1)NC(=O)C12CC3CC(CC(C3)C1)C2 (stereo not given)	x	63*	51*	-9
O=C(NCc1cccnc1)/C(=C\c1ccc(-c2ccc(Cl)c(Cl)c2)o1)S(=O)(=O)c1ccccc1	17*	-18	-44	24*
Cc1c(S(=O)(=O)N2CCN(c3ccccc3)CC2)c(=O)n(C)c(=O)n1C	x	-10	9	x
CCn1ncc(Br)c1C(=O)Nc1ccc(F)cc1F	2	4	2	2
Cc1cccc[n+]1CCCCCCCCCC[n+]1ccccc1C	x	-3	0	0
CCC(NC(=O)Nc1nnc(C(F)(F)F)s1)(C(F)(F)F)C(F)(F)F	25*	25	-44	38*
Cc1nc(NC(C)c2ccccc2)c2c3c(sc2n1)CCC3 (stereo not given)	17*	-20	-66	38*
O=C1CC(C(=O)Nc2cc(Cl)ccc2Cl)n2ncnc2N1 (stereo not given)	x	4	11	2
CC(=O)NCCn1c(SCc2ccccc2F)nc2ccccc2c1=O	2	102*	77*	-6
CCOC(=O)c1c(C)c2c(n1C)CCC/C2=N\O	32*	-16	-45	39*
COc1ccccc1NC(=S)NNC(=O)c1ccccc1Br	1	-5	5	2
N/C(=N\OC(=O)Cc1ccccc1)c1ccccc1Cl	x	1	8	-4
COc1ccccc1N1CCN(C(=O)CSc2ncnc3scc(-c4ccccc4)c23)CC1	4	-1	-31	0
CC(C)(C)n1nnnc1C(c1ccc(Cl)cc1)N(Cc1cccnc1)Cc1ccco1 (stereo not given)	28*	-14	-23	25*
SMILES	NPY-Y2 antag	NPY2 pot ag	NPY1 pot ag	NPY-Y1 antag
Cc1ccc(NC(=S)NCc2ccc(S(N)(=O)=O)cc2)cc1Cl	x	6	-1	-6
CS(=O)(=O)N(CCc1ccccc1)CC(=O)N1CCN(Cc2ccc3c(c2)OCO3)CC1	2	10	-14	-3
CNC(=O)COC(=O)c1c2c(nc3ccccc13)CCC2	x	-1	11	x
O=C(c1ccc(-c2cc(Cl)ccc2Cl)o1)N1CCOCC1	x	-9	-12	20*
O=C(CCNC(=O)c1ccccc1Cl)Nc1nc(-c2ccccc2Cl)cs1	3	-8	-24	-2
COc1ccccc1N(CC(O)Cn1ccnc1C)S(=O)(=O)c1ccc(C)cc1 (stereo not given)	x	-6	2	-3
Cc1ccc(N)c(C(O)(C(F)(F)F)C(F)(F)F)c1	3	3	7	3
